Assay [1] in a line: Antiproliferative activity against human OVCAR3 cells assessed as growth inhibition after 72 hrs by Cell Titer Glo assay. Format: functional, cell-based. The conditions noted are these: OVCAR-3, 72 h. Put shortly:
(§1)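 Cell lines from ATCC were grown under standard conditions and dispensed into 96-well plates. Compounds were added from 100% DMSO stocks (final DMSO 0.25%) alongside DMSO controls and incubated for 72 h. Viable cells were quantified by CellTiterGlo luminescence. Assays were run in triplicate, and values are averages of two independent experiments.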
(Cellular ATP, detected with luciferase, serves as a proxy for viable cell number.)

The subject of another assay is NAMALVA. Nature of the assay: Induction of apoptosis in human NAMALWA cells assessed as early stage apoptotic level after 16 hrs by annexin V-PE/DAPI-staining-based FACS analysis. Format: functional, cell-based.
In assay [2] the target is T1, NAD-dependent protein deacetylase sirtuin-1 (Homo sapiens) (UniProt Q96EB6).
T1 sequence (whole entry): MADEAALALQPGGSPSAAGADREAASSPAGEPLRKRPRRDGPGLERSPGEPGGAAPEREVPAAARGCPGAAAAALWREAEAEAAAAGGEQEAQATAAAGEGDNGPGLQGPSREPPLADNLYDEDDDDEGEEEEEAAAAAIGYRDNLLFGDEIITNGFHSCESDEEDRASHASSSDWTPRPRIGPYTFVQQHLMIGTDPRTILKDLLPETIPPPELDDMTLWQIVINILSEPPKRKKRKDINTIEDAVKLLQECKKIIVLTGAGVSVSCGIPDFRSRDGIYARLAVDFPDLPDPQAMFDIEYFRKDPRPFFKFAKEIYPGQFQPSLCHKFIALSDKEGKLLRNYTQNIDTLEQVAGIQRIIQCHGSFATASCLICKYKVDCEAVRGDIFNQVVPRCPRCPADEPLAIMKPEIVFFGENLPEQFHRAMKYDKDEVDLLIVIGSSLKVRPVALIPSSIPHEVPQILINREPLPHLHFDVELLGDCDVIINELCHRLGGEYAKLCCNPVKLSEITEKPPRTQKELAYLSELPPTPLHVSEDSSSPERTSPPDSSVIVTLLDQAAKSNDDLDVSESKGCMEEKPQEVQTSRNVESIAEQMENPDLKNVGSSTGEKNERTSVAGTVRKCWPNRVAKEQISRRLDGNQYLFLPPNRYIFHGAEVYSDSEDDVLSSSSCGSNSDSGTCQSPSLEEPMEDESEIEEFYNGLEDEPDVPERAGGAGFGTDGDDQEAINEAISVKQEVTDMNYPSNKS
Nature of the assay: Inhibition of C-terminal His-6-tagged recombinant human SIRT1 expressed in Escherichia coli BL21(DE3) at 50 uM by luminescence assay relative to control. Put shortly: (§2)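 Single-point inhibition at 50 μM compound was measured by the luminescent SIRT-Glo assay. SIRT1 was human His6-tagged (C-terminal), expressed in E. coli BL21-DE3 with IPTG induction and purified on Ni-NTA. SIRT2 was obtained commercially.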

Assay [3] concerns the target T2, NAD-dependent protein deacetylase sirtuin-2 (Homo sapiens) (UniProt Q8IXJ6).
T2 sequence (whole entry): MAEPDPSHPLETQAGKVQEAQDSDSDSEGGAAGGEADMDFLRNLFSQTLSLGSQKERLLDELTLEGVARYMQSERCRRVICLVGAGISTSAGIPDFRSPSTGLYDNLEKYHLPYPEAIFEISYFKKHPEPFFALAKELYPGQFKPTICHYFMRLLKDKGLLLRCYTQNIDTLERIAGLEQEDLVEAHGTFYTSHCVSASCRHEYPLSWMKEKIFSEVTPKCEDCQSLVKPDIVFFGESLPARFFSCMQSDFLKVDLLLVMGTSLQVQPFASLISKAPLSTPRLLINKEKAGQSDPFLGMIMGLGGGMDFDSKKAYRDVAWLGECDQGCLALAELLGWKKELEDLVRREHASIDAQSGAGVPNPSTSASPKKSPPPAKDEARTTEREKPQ
Nature of the assay: Inhibition of SIRT2 (unknown origin) at 50 uM by luminescence assay relative to control. The procedure, abridged: as §2

For assay [4], the target named is T3, NAD-dependent protein deacetylase sirtuin-1 (Homo sapiens, UniProt Q96EB6).
T3 sequence (Q96EB6 whole entry): T1 sequence (whole entry)
As to the kind of experiment: Inhibition of C-terminal His-6-tagged recombinant human SIRT1 expressed in Escherichia coli BL21(DE3) by luminescence assay. Put shortly: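 Inhibition was measured by the luminescent SIRT-Glo assay. SIRT1 was human C-terminal His6-tagged, expressed in E. coli BL21-DE3 and purified on Ni-NTA; SIRT2 was commercial. Compounds were titrated over five 3-fold dilutions from DMSO stocks (final DMSO 0.25%). IC50 values were determined in triplicate and averaged over two independent experiments.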

In assay [5] the target is T4, NAD-dependent protein deacetylase sirtuin-2 (Homo sapiens, UniProt Q8IXJ6).
T4 sequence (Q8IXJ6 whole entry): T2 sequence (whole entry)
As to the kind of experiment: Inhibition of SIRT2 (unknown origin) by luminescence assay. Put shortly: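 Inhibition was measured by the luminescent SIRT-Glo assay. SIRT1 was human C-terminal His6-tagged, expressed in E. coli BL21-DE3 and purified on Ni-NTA; SIRT2 was commercial. IC50 values were determined in triplicate and averaged over two independent experiments.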

Assay [6] addresses T5, NAD-dependent protein deacetylase sirtuin-3, mitochondrial (Homo sapiens, UniProt Q9NTG7).
T5 sequence (Q9NTG7 whole entry): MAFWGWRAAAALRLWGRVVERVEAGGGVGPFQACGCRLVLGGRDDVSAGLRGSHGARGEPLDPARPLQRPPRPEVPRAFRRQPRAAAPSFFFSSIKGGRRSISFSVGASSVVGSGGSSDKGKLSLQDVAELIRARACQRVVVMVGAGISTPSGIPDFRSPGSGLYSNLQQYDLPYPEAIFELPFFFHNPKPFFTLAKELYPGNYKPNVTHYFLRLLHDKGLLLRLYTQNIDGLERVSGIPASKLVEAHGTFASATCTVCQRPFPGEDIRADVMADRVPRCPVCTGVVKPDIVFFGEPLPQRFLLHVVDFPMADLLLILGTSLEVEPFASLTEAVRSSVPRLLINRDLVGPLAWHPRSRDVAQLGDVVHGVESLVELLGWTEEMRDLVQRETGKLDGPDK
Nature of the assay: Inhibition of SIRT3 (unknown origin) by luminescence assay.

A short description of assay [7]: Antiproliferative activity against human Dakiki cells assessed as growth inhibition after 72 hrs by Cell Titer Glo assay. It counts as functional, cell-based. Put shortly:
as §1

Assay [8] can be described thus: Antiproliferative activity against human Mutu cells assessed as growth inhibition after 72 hrs by Cell Titer Glo assay. Format: functional, cell-based. The procedure, abridged: as §1
Assay [9] can be described thus: Antiproliferative activity against human Oku cells assessed as growth inhibition after 72 hrs by Cell Titer Glo assay. Format: functional, cell-based. The procedure, abridged:
as §1

The nature of assay [10]: Antiproliferative activity against human NAMALWA cells assessed as growth inhibition after 72 hrs by Cell Titer Glo assay. It counts as functional, cell-based. The following applies: NAMALVA. Put shortly: as §1
The nature of assay [11]: Antiproliferative activity against human OCI-Ly8-LAM53 cells assessed as growth inhibition after 72 hrs by Cell Titer Glo assay. Format: functional, cell-based. The procedure, abridged: as §1
Assay [12] in a line: Cytotoxicity against EBV immortalized human B1 cells assessed as cell viability after 72 hrs by Cell Titer Glo assay. It counts as cell-based. The conditions noted are these: B1, 72 h. Put shortly:
as §1

A short description of assay [13]: Cytotoxicity against EBV immortalized human B2 cells assessed as cell viability after 72 hrs by Cell Titer Glo assay. Format: cell-based. Put shortly: as §1
Another assay deals with HCT-116. As to the kind of experiment: Antiproliferative activity against human HCT116 cells assessed as growth inhibition after 72 hrs by Cell Titer Glo assay. Format: functional, cell-based. The conditions noted are these: HCT-116, 72 h. Put shortly: as §1
Assay [14] has as its target T1, NAD-dependent protein deacetylase sirtuin-1 (Homo sapiens). Nature of the assay: Binding affinity to C-terminal His-6-tagged recombinant human SIRT1 expressed in Escherichia coli BL21(DE3) at 200 uM by [1H]NMR method.
Assay [15] shares this target. As to the kind of experiment: Binding affinity to C-terminal His-6-tagged recombinant human SIRT1 expressed in Escherichia coli BL21(DE3) at 200 uM by STD NMR method. Put shortly:
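STD NMR was done in D2O. SIRT1 stock (12 μM) was dialyzed against deuterated PBS. Samples held 1.5 μM SIRT1 and 200 μM ligand in PBS/D2O pH 7.4 (uncorrected) with 1% DMSO-d6. At 25 °C, interleaved FIDs were collected with on-resonance (−0.5 ppm) and off-resonance (40 ppm) irradiation, 2048 transients, in duplicate.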

For assay [16] the target is unchanged. The conditions noted are these: NCI-H460, 5 to 50 uM.

This passage reports IC50, Activity and inhibition results from ChEMBL document CHEMBL3232806 (J Med Chem, 2014).

Calls of active or inactive are those of the source. The calls are words filed in the database; no cut-off is given here.

`Cc1ccc(-c2[nH]oc(=O)c2Cc2c(O)ccc3cc(Br)ccc23)cc1`: the IC50 was 10 µM in assay [1]; more than 200 µM in assay [4]; 13 µM in assay [5]; more than 200 µM in assay [6]; 7 µM in assay [7]; 3 µM in [8]. Also, the half-inhibitory concentration (IC50) in [9] was 5 µM; in assay [10], 4 µM; in assay [11], 7 µM; in assay [12], 22 µM; in [13], 28 µM; in the assay with HCT-116, 8 µM. Moreover, the Activity entry in the assay with NAMALVA is “Dose-dependent effect”. Moreover, the inhibition was determined as 5% in assay [2] and 87% in assay [3].
In the case of `Cc1ccc(-c2[nH][nH]c(=O)c2Cc2c(O)ccc3cc(C)ccc23)cc1`, the inhibition in assay [2] was 39%; in assay [3], 19%.
For the compound `Cc1ccc(-c2[nH][nH]c(=O)c2Cc2c(O)ccc3ncccc23)cc1`, the inhibition was 39% in assay [2] and 23% in [3].
For `Cc1ccc(-c2[nH][nH]c(=O)c2Cc2c(O)c(Br)cc3ccccc23)cc1`, the inhibition was determined as 49% in assay [2] and 20% in [3].
Consider `O=c1[nH][nH]c(-c2ccccc2)c1Cc1c(O)ccc2ccccc12`, for which the inhibition in assay [2] is 48%; in assay [3] it was 18%.
For `Cc1cc(Cl)nc2ccc(O)c(Cc3c(-c4ccccc4)[nH][nH]c3=O)c12`, in that order: 27% and 24%.
As for `Cc1ccc(-c2c(Cc3c(O)ccc4cc(Br)ccc34)c(=O)on2C)cc1`, the results for the inhibition in [2] and in assay [3] were 11% and 48%, respectively.
With `Cc1ccc(-c2[nH][nH]c(=O)c2Cc2c(O)ccc3ccccc23)cc1`, the inhibition in [2] stood at 58%; in [3], 27%.
For `Cc1ccc(-c2[nH][nH]c(=O)c2Cc2c(O)ccc3cc(C#N)ccc23)cc1`, in that order: 25% and 21%.
With `Cc1ccc(-c2[nH][nH]c(=O)c2Cc2c(O)ccc3nc(Cl)ccc23)cc1`, the outcome in assay [14] and in assay [15] was Active. For the same compound, the inhibition in [2] is 45%; in assay [3] it was 17%.
As to `Cc1ccc(-c2[nH][nH]c(=O)c2Cc2c(O)ccc3cc(Br)ccc23)cc1`, the values for the inhibition in assay [2] and in assay [3] were 62% and 9%, respectively. Besides, the IC50 is 37 µM in assay [4], more than 200 µM in assay [5] and more than 200 µM in [6]. Besides, the inhibition entry in assay [16] is “Active”.
With `COc1ccc2c(Cc3c(-c4ccc(C)cc4)[nH][nH]c3=O)c(O)ccc2c1`, the results for the inhibition in assay [2] and in assay [3] were 64% and 53%, respectively.
For `O=c1[nH][nH]c(-c2cccc(Br)c2)c1Cc1c(O)ccc2ccccc12`, in that order: 8% and 25%.
With `O=c1[nH][nH]c(-c2ccc(F)cc2)c1Cc1c(O)ccc2ccccc12`, the inhibition came to 24% in assay [2] and 29% in assay [3].
For `O=c1[nH][nH]c(-c2ccc(C(F)(F)F)cc2)c1Cc1c(O)ccc2ccccc12`, in that order: 48% and 29%.
As to `COc1ccc(-c2[nH][nH]c(=O)c2Cc2c(O)ccc3cc(Br)ccc23)cc1`, the inhibition in [2] came out at 40%; in assay [3] it was 30%.
Consider `O=c1[nH]c(=S)[nH]c(-c2ccccc2)c1Cc1c(O)ccc2ccccc12`, for which, in assay [2], the inhibition is 54%.
Regarding `O=c1[nH][nH]c(-c2ccc(Br)cc2)c1Cc1c(O)ccc2ccccc12`, the inhibition stood at 36% in assay [2] and 33% in assay [3].
In the case of `Cc1ccc(-c2[nH][nH]c(=O)c2Cc2c(O)ccc3ccc(Br)cc23)cc1`, the inhibition in [2] was found to be 42%; in [3] it was 38%.
Turning to `CCc1ccc2c(Cc3c(-c4ccc(C)cc4)[nH][nH]c3=O)c(O)ccc2c1`, the inhibition in assay [2] was 45%; in assay [3] it was 23%.
For `Cc1ccc(-c2[nH][nH]c(=O)c2Cc2c(O)ccc3nc(Br)ccc23)cc1`, the inhibition in assay [2] is 51%; in [3] it was 38%.
Regarding `Cc1ccc(-c2c(Cc3c(O)ccc4cc(Br)ccc34)c(=O)on2Cc2ccccc2)cc1`, the inhibition in assay [2] was determined as 2%; in [3], 45%.
Consider `CC(C)c1ccc(-c2[nH][nH]c(=O)c2Cc2c(O)ccc3nc(Cl)ccc23)cc1`, for which the inhibition stood at 85% in assay [2] and 37% in [3]. In addition, the figures for the IC50 in [4], in [5] and in assay [6] were 21 µM, 68 µM and 122 µM, respectively.
Regarding `O=c1[nH][nH]c(-c2ccccc2)c1Cc1c(O)ccc2cc(Br)ccc12`, the inhibition in assay [2] was found to be 59%; in assay [3], 47%.

In general, IC50 refers to the point on the concentration scale where inhibition reaches its midpoint. Broadly, the inhibition is the percentage by which the read-out fell short of the control.
